We go through ten compounds from ChEMBL document CHEMBL1152278, “Discovery of ligands for a novel target, the human telomerase RNA, based on flexible-target virtual screening and NMR” (J Med Chem, 2008).

Molecules are shown by their SMILES.

The assay is described as follows: Binding affinity to human telomerase P2b RNA by […]. Summed up: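 hTR-P2b RNA made by in vitro T7 polymerase transcription from a synthetic DNA template. Titration was at 50 μM RNA in 20 mM sodium phosphate pH 6.7, 50 mM NaCl, 90/10% H₂O/D₂O, 15 °C, with ligand added stepwise. Kd was fitted from 800 MHz imino-proton chemical shifts under a fast-exchange model.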
One may read the Kd as a measure of binding affinity in units of concentration. A lower Kd goes with tighter binding. Compound `O=C(c1ccc(O)cc1)c1ccc(O)cc1` returned a dissociation constant Kd of 1500 µM. This lies in the millimolar range.
For `Nc1ccc(NC(=O)c2ccc(N)cc2)cc1` the value was 180 µM.
To `C[n+]1ccc(Nc2ccc(NC(=O)c3ccc(N)cc3)cc2)cc1` belongs 1100 µM; to `CCN(CC)Cc1cc(Nc2c3ccccc3nc3c4ccccc4n(C)c23)ccc1O`, 84 µM.
Consider `OCCOCCN1CCN(CCCN2c3ccccc3Sc3ccc(C(F)(F)F)cc32)CC1`, for which binding was characterised by a dissociation constant (Kd) of 1100 µM.
To `C[n+]1ccc(Nc2ccc(NC(=O)c3ccc(N)cc3[N+](=O)[O-])cc2)cc1` belongs 570 µM; to `CN(C)CCCN1c2ccccc2[C@H]2C[C@H]2c2ccccc21`, 1100 µM; to `N#Cc1ccc2c(c1)N(CCCN1CCN(CCO)CC1)c1ccccc1S2`, 310 µM.
As to `CN1CCN2c3ncccc3Cc3ccccc3C2C1` (stereo not given) [MIRTAZAPINE], binding was put at a Kd of 1500 µM.
Compound `CN1CCN(CCCN2c3ccccc3Sc3ccc(S(=O)(=O)N(C)C)cc32)CC1` [THIOPROPERAZINE] gave a dissociation constant Kd of 450 µM.
